ChEMBL document CHEMBL5257120 (Bioorg Med Chem, 2023)
The source made the active and inactive calls. The rule behind the calls is not given here.

What was measured:
MCF7 = test: Cytotoxicity against human MCF7 cells incubated for 72 hrs by Sulphorhodamine assay; assay type: functional, cell-based; conditions: MCF7, 72 h
Tubulin (Homo sapiens) = Tubulin (Homo sapiens) (UniProt P68371+Q9H4B7+P0DPH7+P68366+Q13509+Q71U36+P04350+Q3ZCM7+P07437+P68363+Q9BQE3+Q6PEY2+Q13885+Q9BVA1+Q9BUF5); test: Induction of microtubule stabilization in human HeLa cells assessed as effect on cellular cytoskeletal network of tubulin at 5 to 10 uM incubated for 4 hrs by Alexa Fluor 488 staining based confocal microscopic analysis; assay type: cell-based; conditions: dose 5-10 µM
Outline: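 HeLa cells treated for 4 h at 5 and 10 μM. Microtubules immunostained with Alexa Fluor 488-conjugated anti-β-tubulin and imaged by confocal microscopy with a 60× Plan Apochromat objective. References: paclitaxel 5 nM, podophyllotoxin 5 μM.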

[1] = Toxicity in Swiss albino mouse assessed as haemoglobin level at 1000 mg/kg, po administered for 7 days (reference value: 15.66 +/- 0.80 g/dl); assay type: organism-based; conditions: in vivo, 168 h, time 7 day
[2] = Toxicity in Swiss albino mouse assessed as RBC level at 1000 mg/kg, po administered for 7 days (reference value: 7.13 +/- 0.40 million/mm3); assay type: organism-based, Erythrocyte; conditions: in vivo, 168 h, time 7 day
Outline: (§1)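 Single acute oral dose (5, 50, 300 or 1000 mg/kg) given to Swiss albino mice, n = 6, with 7-day observation. At the end, haematological and serum biochemical parameters were measured. Compared with untreated controls; mean ± SE, ANOVA, p < 0.05.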

[3] = Hepatotoxicity in Swiss albino mouse assessed as alkaline phosphatase level at 1000 mg/kg, po administered for 7 days (reference value: 260.10 +/- 26.76 U/L); assay type: toxicity, organism-based; conditions: in vivo, 168 h, time 7 day; outline: as §1
[4] = Hepatotoxicity in Swiss albino mouse assessed as SGPT level at 5 mg/kg, po administered for 7 days (reference value: 17.01 +/- 2.33 U/L); assay type: toxicity, organism-based; conditions: in vivo, 168 h, time 7 day; outline: as §1
[5] = Renal toxicity in Swiss albino mouse assessed as creatinine level at 50 mg/kg, po administered for 7 days (reference value: 0.76 +/- 0.06 mg/dl); assay type: organism-based; conditions: in vivo, 168 h, time 7 day; outline: as §1
[6] = Renal toxicity in Swiss albino mouse assessed as creatinine level at 300 mg/kg, po administered for 7 days (reference value: 0.76 +/- 0.06 mg/dl); assay type: organism-based; conditions: in vivo, 168 h, time 7 day; outline: as §1
[7] = Toxicity in Swiss albino mouse assessed as cholesterol level at 50 mg/kg, po administered for 7 days (reference value: 140.17 +/- 3.76 mg/dl); assay type: organism-based; conditions: in vivo, 168 h, time 7 day

Which results are given for `COc1cc(C2/C(=C/c3ccc(/C=C/C(=O)NO)cc3)C(=O)c3cc(OC)c(OC)c(OC)c32)cc(OC)c1OC` (centres undefined)?
IC50 (MCF7): > 100 µM; Activity (Tubulin (Homo sapiens)): Active; Activity [1]: 16.73 g/dL; Activity [2]: 8.53 million/mm3; Activity [3]: 277.51 U/L; Activity [4]: 16.79 U/L; Activity [5]: 0.69 mg/dL; Activity [6]: 0.64 mg/dL; Activity [7]: 157.99 mg/dL
